Assay results published in ChEMBL document CHEMBL1629475, “Synthesis of new chalcone derivatives containing a rhodanine-3-acetic acid moiety with potential anti-bacterial activity” (2010).
Converted amounts (≈) assume the structure as drawn. The source made the active and inactive calls. No cut-off for these calls is given here.

Experiments:
Staphylococcus aureus [1] = experiment: Antibacterial activity against Staphylococcus aureus MRSA CCARM 3506 after 20 hrs by twofold serial dilution technique; assay type: functional; details: MRSA CCARM 3506, 20 h
Method in brief: (§1)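 Inoculum was 10⁵ CFU/mL. MIC was read after 20 h at 37 °C. The MRSA and QRSA strains were multidrug-resistant clinical isolates. Oxacillin and norfloxacin served as positive controls.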

Staphylococcus aureus [2] = experiment: Antibacterial activity against Staphylococcus aureus MRSA CCARM 3167 after 20 hrs by twofold serial dilution technique; assay type: functional; details: MRSA CCARM 3167, 20 h; method in brief: as §1
Streptococcus mutans [3] = experiment: Antibacterial activity against Streptococcus mutans KCTC 3065 after 20 hrs by twofold serial dilution technique; assay type: functional; details: KCTC 3065, 20 h
Method in brief: (§2)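 Inoculum was 10⁵ CFU/mL, and MIC was read after incubation at 37 °C for 20 h. Oxacillin and norfloxacin were the positive controls.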

Escherichia coli [4] = experiment: Antibacterial activity against Escherichia coli 1356 after 20 hrs by twofold serial dilution technique; assay type: functional; details: Escherichia coli, 1356, 20 h; method in brief: as §1
Staphylococcus aureus [5] = experiment: Antibacterial activity against Staphylococcus aureus KCTC 503 after 20 hrs by twofold serial dilution technique; assay type: functional; details: KCTC 503, 20 h; method in brief: as §1
Streptococcus mutans [6] = experiment: Antibacterial activity against Streptococcus mutans KCTC 3289 after 20 hrs by twofold serial dilution technique; assay type: functional; details: KCTC 3289, 20 h; method in brief: as §2
Escherichia coli [7] = experiment: Antibacterial activity against Escherichia coli 1924 after 20 hrs by twofold serial dilution technique; assay type: functional; details: Escherichia coli, 1924, 20 h; method in brief: as §1
Staphylococcus aureus [8] = experiment: Antibacterial activity against Staphylococcus aureus KCTC 209 after 20 hrs by twofold serial dilution technique; assay type: functional; details: KCTC 209, 20 h; method in brief: as §1
Staphylococcus aureus [9] = experiment: Antibacterial activity against Staphylococcus aureus QRSA CCARM 3519 after 20 hrs by twofold serial dilution technique; assay type: functional; details: QRSA CCARM 3519, 20 h; method in brief: as §1
Staphylococcus aureus [10] = experiment: Antibacterial activity against Staphylococcus aureus RN 4220 after 20 hrs by twofold serial dilution technique; assay type: functional; details: RN 4220, 20 h; method in brief: as §1
Staphylococcus aureus [11] = experiment: Antibacterial activity against Staphylococcus aureus QRSA CCARM 3505 after 20 hrs by twofold serial dilution technique; assay type: functional; details: QRSA CCARM 3505, 20 h; method in brief: as §1
Escherichia coli [12] = experiment: Antibacterial activity against Escherichia coli 1356 at 64 ug/ml; assay type: functional, organism-based
Escherichia coli [13] = experiment: Antibacterial activity against Escherichia coli 1924 at 64 ug/ml; assay type: functional, organism-based
Streptococcus mutans [14] = experiment: Antibacterial activity against Streptococcus mutans KCTC 3065 at 64 ug/ml; assay type: functional, organism-based
Staphylococcus aureus [15] = experiment: Antibacterial activity against Staphylococcus aureus KCTC 209 at 64 ug/ml; assay type: functional, organism-based
Streptococcus mutans [16] = experiment: Antibacterial activity against Streptococcus mutans KCTC 3289 at 64 ug/ml; assay type: functional, organism-based
Staphylococcus aureus [17] = experiment: Antibacterial activity against Staphylococcus aureus KCTC 503 at 64 ug/ml; assay type: functional, organism-based
Staphylococcus aureus [18] = experiment: Antibacterial activity against Staphylococcus aureus RN 4220 at 64 ug/ml; assay type: functional, organism-based

SMILES: Cc1onc(-c2ccccc2)c1C(=O)N[C@@H]1C(=O)N2[C@@H]1SC(C)(C)[C@@H]2C(=O)O [OXACILLIN]
- MIC (Staphylococcus aureus [1]): > 64 µg/mL
- MIC (Staphylococcus aureus [2]): > 64 µg/mL
- MIC (Streptococcus mutans [3]): 1 µg/mL (≈ 2.49 µM)
- MIC (Escherichia coli [4]): > 64 µg/mL
- MIC (Staphylococcus aureus [5]): 1 µg/mL (≈ 2.49 µM)
- MIC (Streptococcus mutans [6]): 1 µg/mL (≈ 2.49 µM)
- MIC (Escherichia coli [7]): > 64 µg/mL
- MIC (Staphylococcus aureus [8]): 1 µg/mL (≈ 2.49 µM)
- MIC (Staphylococcus aureus [9]): 1 µg/mL (≈ 2.49 µM)
- MIC (Staphylococcus aureus [10]): 1 µg/mL (≈ 2.49 µM)
- MIC (Staphylococcus aureus [11]): 1 µg/mL (≈ 2.49 µM)

SMILES: COCOc1ccc(C(=O)/C=C/c2ccc(/C=C3/SC(=S)N(CC(=O)O)C3=O)cc2)cc1
- MIC (Streptococcus mutans [3]): > 64 µg/mL
- MIC (Escherichia coli [4]): > 64 µg/mL
- Activity (Escherichia coli [12]): inactive
- MIC (Staphylococcus aureus [5]): > 64 µg/mL
- MIC (Streptococcus mutans [6]): > 64 µg/mL
- MIC (Escherichia coli [7]): > 64 µg/mL
- MIC (Staphylococcus aureus [8]): > 64 µg/mL
- Activity (Escherichia coli [13]): inactive
- MIC (Staphylococcus aureus [10]): > 64 µg/mL

SMILES: O=C(O)CN1C(=O)/C(=C\c2ccc(/C=C/C(=O)c3ccc(Cl)cc3)cc2)SC1=S
- MIC (Staphylococcus aureus [1]): 4 µg/mL (≈ 9.01 µM)
- MIC (Staphylococcus aureus [2]): 4 µg/mL (≈ 9.01 µM)
- MIC (Streptococcus mutans [3]): 4 µg/mL (≈ 9.01 µM)
- MIC (Escherichia coli [4]): > 64 µg/mL
- Activity (Escherichia coli [12]): inactive
- MIC (Staphylococcus aureus [5]): 4 µg/mL (≈ 9.01 µM)
- MIC (Streptococcus mutans [6]): 4 µg/mL (≈ 9.01 µM)
- MIC (Escherichia coli [7]): > 64 µg/mL
- MIC (Staphylococcus aureus [8]): 4 µg/mL (≈ 9.01 µM)
- Activity (Escherichia coli [13]): inactive
- MIC (Staphylococcus aureus [9]): 4 µg/mL (≈ 9.01 µM)
- MIC (Staphylococcus aureus [10]): 4 µg/mL (≈ 9.01 µM)
- MIC (Staphylococcus aureus [11]): 4 µg/mL (≈ 9.01 µM)

SMILES: O=C(O)CN1C(=O)/C(=C\c2ccc(/C=C/C(=O)c3ccccc3Br)cc2)SC1=S
- Activity (Streptococcus mutans [14]): inactive
- Activity (Staphylococcus aureus [15]): inactive
- MIC (Streptococcus mutans [3]): > 64 µg/mL
- MIC (Escherichia coli [4]): > 64 µg/mL
- Activity (Streptococcus mutans [16]): inactive
- Activity (Escherichia coli [12]): inactive
- MIC (Staphylococcus aureus [5]): > 64 µg/mL
- Activity (Staphylococcus aureus [17]): inactive
- MIC (Streptococcus mutans [6]): > 64 µg/mL
- Activity (Staphylococcus aureus [18]): inactive
- MIC (Escherichia coli [7]): > 64 µg/mL
- MIC (Staphylococcus aureus [8]): > 64 µg/mL
- Activity (Escherichia coli [13]): inactive
- MIC (Staphylococcus aureus [10]): > 64 µg/mL

SMILES: Cc1ccc(C(=O)/C=C/c2ccc(/C=C3/SC(=S)N(CC(=O)O)C3=O)cc2)c(C)c1
- MIC (Staphylococcus aureus [1]): 4 µg/mL (≈ 9.14 µM)
- MIC (Staphylococcus aureus [2]): 4 µg/mL (≈ 9.14 µM)
- MIC (Streptococcus mutans [3]): 4 µg/mL (≈ 9.14 µM)
- MIC (Escherichia coli [4]): > 64 µg/mL
- Activity (Escherichia coli [12]): inactive
- MIC (Staphylococcus aureus [5]): 4 µg/mL (≈ 9.14 µM)
- MIC (Streptococcus mutans [6]): 8 µg/mL (≈ 18.3 µM)
- MIC (Escherichia coli [7]): > 64 µg/mL
- MIC (Staphylococcus aureus [8]): 4 µg/mL (≈ 9.14 µM)
- Activity (Escherichia coli [13]): inactive
- MIC (Staphylococcus aureus [9]): 4 µg/mL (≈ 9.14 µM)
- MIC (Staphylococcus aureus [10]): 4 µg/mL (≈ 9.14 µM)
- MIC (Staphylococcus aureus [11]): 4 µg/mL (≈ 9.14 µM)

SMILES: COCOc1cccc(C(=O)/C=C/c2ccc(/C=C3/SC(=S)N(CC(=O)O)C3=O)cc2)c1
- MIC (Streptococcus mutans [3]): > 64 µg/mL
- MIC (Escherichia coli [4]): > 64 µg/mL
- Activity (Escherichia coli [12]): inactive
- MIC (Staphylococcus aureus [5]): > 64 µg/mL
- MIC (Streptococcus mutans [6]): > 64 µg/mL
- MIC (Escherichia coli [7]): > 64 µg/mL
- MIC (Staphylococcus aureus [8]): > 64 µg/mL
- Activity (Escherichia coli [13]): inactive
- MIC (Staphylococcus aureus [10]): > 64 µg/mL

SMILES: O=Cc1ccc(/C=C/C(=O)c2ccc(Cl)cc2Cl)cc1
- MIC (Streptococcus mutans [3]): > 64 µg/mL
- MIC (Escherichia coli [4]): > 64 µg/mL
- Activity (Escherichia coli [12]): inactive
- MIC (Staphylococcus aureus [5]): 64 µg/mL (≈ 210 µM)
- MIC (Streptococcus mutans [6]): > 64 µg/mL
- MIC (Escherichia coli [7]): > 64 µg/mL
- MIC (Staphylococcus aureus [8]): 64 µg/mL (≈ 210 µM)
- Activity (Escherichia coli [13]): inactive
- MIC (Staphylococcus aureus [10]): 64 µg/mL (≈ 210 µM)

SMILES: COc1cccc(C(=O)/C=C/c2ccc(/C=C3/SC(=S)N(CC(=O)O)C3=O)cc2)c1
- MIC (Staphylococcus aureus [1]): 8 µg/mL (≈ 18.2 µM)
- MIC (Staphylococcus aureus [2]): 8 µg/mL (≈ 18.2 µM)
- MIC (Streptococcus mutans [3]): 8 µg/mL (≈ 18.2 µM)
- MIC (Escherichia coli [4]): > 64 µg/mL
- Activity (Escherichia coli [12]): inactive
- MIC (Staphylococcus aureus [5]): 8 µg/mL (≈ 18.2 µM)
- MIC (Streptococcus mutans [6]): 8 µg/mL (≈ 18.2 µM)
- MIC (Escherichia coli [7]): > 64 µg/mL
- MIC (Staphylococcus aureus [8]): 8 µg/mL (≈ 18.2 µM)
- Activity (Escherichia coli [13]): inactive
- MIC (Staphylococcus aureus [9]): 8 µg/mL (≈ 18.2 µM)
- MIC (Staphylococcus aureus [10]): 8 µg/mL (≈ 18.2 µM)
- MIC (Staphylococcus aureus [11]): 8 µg/mL (≈ 18.2 µM)

SMILES: O=C(O)CN1C(=O)/C(=C\c2ccc(/C=C/C(=O)c3ccc(F)cc3)cc2)SC1=S
- MIC (Staphylococcus aureus [1]): 4 µg/mL (≈ 9.36 µM)
- MIC (Staphylococcus aureus [2]): 4 µg/mL (≈ 9.36 µM)
- MIC (Streptococcus mutans [3]): 4 µg/mL (≈ 9.36 µM)
- MIC (Escherichia coli [4]): > 64 µg/mL
- Activity (Escherichia coli [12]): inactive
- MIC (Staphylococcus aureus [5]): 4 µg/mL (≈ 9.36 µM)
- MIC (Streptococcus mutans [6]): 4 µg/mL (≈ 9.36 µM)
- MIC (Escherichia coli [7]): > 64 µg/mL
- MIC (Staphylococcus aureus [8]): 4 µg/mL (≈ 9.36 µM)
- Activity (Escherichia coli [13]): inactive
- MIC (Staphylococcus aureus [9]): 4 µg/mL (≈ 9.36 µM)
- MIC (Staphylococcus aureus [10]): 4 µg/mL (≈ 9.36 µM)
- MIC (Staphylococcus aureus [11]): 4 µg/mL (≈ 9.36 µM)

SMILES: O=C(O)CN1C(=O)/C(=C\c2ccc(/C=C/C(=O)c3ccc(Cl)cc3Cl)cc2)SC1=S
- MIC (Staphylococcus aureus [1]): 2 µg/mL (≈ 4.18 µM)
- MIC (Staphylococcus aureus [2]): 2 µg/mL (≈ 4.18 µM)
- MIC (Streptococcus mutans [3]): 2 µg/mL (≈ 4.18 µM)
- MIC (Escherichia coli [4]): > 64 µg/mL
- Activity (Escherichia coli [12]): inactive
- MIC (Staphylococcus aureus [5]): 2 µg/mL (≈ 4.18 µM)
- MIC (Streptococcus mutans [6]): 2 µg/mL (≈ 4.18 µM)
- MIC (Escherichia coli [7]): > 64 µg/mL
- MIC (Staphylococcus aureus [8]): 2 µg/mL (≈ 4.18 µM)
- Activity (Escherichia coli [13]): inactive
- MIC (Staphylococcus aureus [9]): 2 µg/mL (≈ 4.18 µM)
- MIC (Staphylococcus aureus [10]): 2 µg/mL (≈ 4.18 µM)
- MIC (Staphylococcus aureus [11]): 2 µg/mL (≈ 4.18 µM)

SMILES: O=C(O)CN1C(=O)/C(=C\c2ccc(/C=C/C(=O)c3ccc([N+](=O)[O-])cc3)cc2)SC1=S
- MIC (Staphylococcus aureus [1]): 4 µg/mL (≈ 8.8 µM)
- MIC (Staphylococcus aureus [2]): 4 µg/mL (≈ 8.8 µM)
- MIC (Streptococcus mutans [3]): 8 µg/mL (≈ 17.6 µM)
- MIC (Escherichia coli [4]): > 64 µg/mL
- Activity (Escherichia coli [12]): inactive
- MIC (Staphylococcus aureus [5]): 4 µg/mL (≈ 8.8 µM)
- MIC (Streptococcus mutans [6]): 8 µg/mL (≈ 17.6 µM)
- MIC (Escherichia coli [7]): > 64 µg/mL
- MIC (Staphylococcus aureus [8]): 4 µg/mL (≈ 8.8 µM)
- Activity (Escherichia coli [13]): inactive
- MIC (Staphylococcus aureus [9]): 4 µg/mL (≈ 8.8 µM)
- MIC (Staphylococcus aureus [10]): 4 µg/mL (≈ 8.8 µM)
- MIC (Staphylococcus aureus [11]): 4 µg/mL (≈ 8.8 µM)
